Measurements collected from several papers.
Each line is one published result; the experiments were not run side by side.
Target: Cyclin-dependent kinase-like 1 (CDKL1, Homo sapiens, UniProt Q00532)

With O=C(c1ccc(Nc2ncc(Cl)c(-c3ccc(Cl)s3)n2)cc1)N1CCC(N2CCCC2)CC1 the remaining binding was 32% (binding; competition with immobilised ligand; 1 µM).
For Cc1cnn2ncc(-c3ccnc(N(C)C)n3)c2c1, the remaining binding was 73% (binding; 1 µM).
O=C(c1ccc(Nc2nccc(-c3cc4ccccc4s3)n2)cc1)N1CCC(N2CCCC2)CC1 has a remaining binding of 71% (binding; competition with immobilised ligand; 1 µM).
C[C@@H]1CCN(c2nccc(-c3cnn4ncccc34)n2)C1 gave a remaining binding of 70% (binding; 1 µM).
For N#Cc1ccc(Nc2ccc3[nH]c(=O)[nH]c3c2)c(Cl)c1, the remaining binding was 84% (binding; competition with immobilised ligand; 1 µM).
With Nc1ncc2c(n1)-c1c([nH]c3ccc(C#CC4CC4)cc13)CCCC2 the remaining binding was 81% (binding; competition with immobilised ligand; 1 µM).
The remaining binding of CC(=O)Nc1c(C(C)=O)c(=O)n(C)c2nc(-c3ccc(Cl)cc3Cl)c(-c3ccc(Cl)cc3)cc12 is reported as 100% (cell-free assay; competition with immobilised ligand; 1 µM).
F[C@@H]1CCN(c2nccc(-c3cnn4ncccc34)n2)C1 gave a remaining binding of 89% (binding; 1 µM).
C[C@H](c1ccnc(Nc2nc3ccc(-c4cc(N(C)C)ncn4)cc3[nH]2)c1)N1CCN(C(=O)CC(F)(F)F)CC1 has a remaining binding of 100% (binding; competition with immobilised ligand; 0.1 µM).
c1cnn2ncc(-c3ccnc(N4CCC45COC5)n3)c2c1 gave a remaining binding of 59% (binding; 1 µM).
For CNC(=O)Nc1ccc2c(c1)CC[C@@]21OC(=O)N(CC(=O)N(Cc2ccc(F)cc2)[C@@H](C)C(F)(F)F)C1=O, the remaining binding was 86% (binding; competition with immobilised ligand; 1 µM).
For C[C@@H](c1ccc(-n2cnc3c(N)ncnc32)cc1)N1CCc2nn(C)c(Cc3ccccc3)c2C1=O, the remaining binding was 58% (binding; competition with immobilised ligand; 0.1 µM).
O=C(NCC1CCOCC1)c1n[nH]cc1NC(=O)c1c(F)cccc1F gave a remaining binding of 77% (binding; competition with immobilised ligand; 1 µM).
With CNC(=O)[C@@H]1CC[C@@H](n2c(-c3ccc4cnccc4c3)nc3ccc(C(=O)NCc4cccc(C(N)=O)c4)cc32)C1 the remaining binding was 90% (binding; competition with immobilised ligand; 1 µM).
Cc1cnc(Nc2ccc(C(=O)N3CCC(N4CCCC4)CC3)cc2)nc1-c1cc2ccccc2s1 has a remaining binding of 50% (binding; competition with immobilised ligand; 1 µM).
CN(C)c1nccc(-c2cnc3ncccn23)n1 gave a remaining binding of 100% (binding; 1 µM).
With O=C1NC(c2ccccn2)Sc2ccccc21 (centres unmarked) the remaining binding was 75% (cell-free assay; competition with immobilised ligand; 1 µM).
N[C@H]1CCN(c2nccc(-c3cnn4ncccc34)n2)C1 has a remaining binding of 80% (binding; 1 µM).
c1ccc(N2CCN(Cc3nc4ccccc4[nH]3)CC2)nc1 gave a remaining binding of 78% (binding; competition with immobilised ligand; 1 µM).
The remaining binding of FC(F)(F)Oc1cccc(-c2cnc3ccc(-c4ccncc4)nn23)c1 is reported as 68% (cell-free assay; competition with immobilised ligand; 5 µM).
